# Assay results taken from ChEMBL document CHEMBL3804775, “Development of a Potent, Specific CDK8 Kinase Inhibitor Which Phenocopies CDK8/19 Knockout Cells” (ACS Med Chem Lett, 2016).
# The source made the active and inactive calls. The rule behind the calls is not given here.
# Experiments:
# CDK8/Cyclin C = CDK8/Cyclin C (Homo sapiens, UniProt P49336); assay: Inhibition of full length human recombinant His-tagged CDK8/Cyclin C expressed in baculovirus expression system by fluorescence polarization assay
# CDK8/Cyclin C, sequence (P49336 whole entry): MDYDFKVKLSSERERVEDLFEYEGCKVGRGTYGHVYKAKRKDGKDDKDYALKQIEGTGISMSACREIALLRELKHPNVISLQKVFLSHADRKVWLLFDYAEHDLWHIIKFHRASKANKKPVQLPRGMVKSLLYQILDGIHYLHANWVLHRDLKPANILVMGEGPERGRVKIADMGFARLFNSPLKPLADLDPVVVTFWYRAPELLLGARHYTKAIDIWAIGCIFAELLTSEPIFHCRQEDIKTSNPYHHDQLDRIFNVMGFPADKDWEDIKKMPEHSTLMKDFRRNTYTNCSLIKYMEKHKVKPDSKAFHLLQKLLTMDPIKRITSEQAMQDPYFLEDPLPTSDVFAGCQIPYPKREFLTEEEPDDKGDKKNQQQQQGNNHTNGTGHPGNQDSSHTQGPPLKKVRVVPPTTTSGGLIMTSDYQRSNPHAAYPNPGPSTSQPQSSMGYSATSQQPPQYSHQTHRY
# CDK8/Cyclin C, sequence (P24863 whole entry, further chain): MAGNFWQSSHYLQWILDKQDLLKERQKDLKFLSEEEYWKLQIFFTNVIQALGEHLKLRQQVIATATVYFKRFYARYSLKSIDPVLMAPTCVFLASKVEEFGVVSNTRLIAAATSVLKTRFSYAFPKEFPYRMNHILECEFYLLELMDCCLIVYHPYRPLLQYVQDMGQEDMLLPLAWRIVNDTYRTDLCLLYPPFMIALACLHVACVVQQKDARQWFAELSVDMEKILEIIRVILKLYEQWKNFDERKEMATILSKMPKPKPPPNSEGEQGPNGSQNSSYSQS
# [1] = Plasma protein binding in mouse; type: ADME, cell-free; conditions: read-out: PPB (converted)
# [2] = Plasma protein binding in rat; type: ADME, cell-free; conditions: read-out: PPB (converted)
# [3] = Plasma protein binding in human; type: ADME, cell-free; conditions: read-out: PPB (converted)
# [4] = Kinetic solubility in DMSO/phosphate buffered saline at pH 7.4 at 200 uM after 24 hrs by UHPLC based chemiluminescent nitrogen detection method; type: physicochemical; conditions: read-out: Kinetic_solubility
# [5] = target: T1, Homeodomain-interacting protein kinase 4 (Homo sapiens) (UniProt Q8NE63); assay: Inhibition of full length human recombinant N-terminal GST-tagged HIPK4 expressed in baculovirus expression system using Ser/Thr peptide 18 substrate at 0.1 uM by Z-Lyte assay relative to control
# T1 sequence (whole entry): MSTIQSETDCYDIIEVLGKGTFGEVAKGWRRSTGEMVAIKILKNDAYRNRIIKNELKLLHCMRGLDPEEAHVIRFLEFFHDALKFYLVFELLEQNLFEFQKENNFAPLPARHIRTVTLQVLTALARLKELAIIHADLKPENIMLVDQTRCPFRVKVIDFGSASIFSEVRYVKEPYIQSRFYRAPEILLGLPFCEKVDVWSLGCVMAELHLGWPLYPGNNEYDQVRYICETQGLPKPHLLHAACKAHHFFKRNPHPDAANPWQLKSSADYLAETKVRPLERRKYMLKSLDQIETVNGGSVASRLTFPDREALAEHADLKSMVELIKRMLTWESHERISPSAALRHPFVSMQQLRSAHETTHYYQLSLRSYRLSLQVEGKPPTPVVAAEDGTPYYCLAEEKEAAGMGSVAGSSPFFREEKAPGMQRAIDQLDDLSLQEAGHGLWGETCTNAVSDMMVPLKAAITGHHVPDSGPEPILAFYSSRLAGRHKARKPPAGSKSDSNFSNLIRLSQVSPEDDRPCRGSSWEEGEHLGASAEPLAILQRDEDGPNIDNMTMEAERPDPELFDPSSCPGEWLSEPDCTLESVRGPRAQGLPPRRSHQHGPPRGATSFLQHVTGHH
# How it was run: (§1)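 Single-concentration screen at 0.1 μM within a 52-kinase selectivity panel, with percent inhibition reported for each kinase.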
# [6] = target: Serine/threonine-protein kinase Nek4 (Homo sapiens) (UniProt P51957); assay: Inhibition of full length human recombinant GST-tagged NEK4 expressed in baculovirus expression system using Ser/Thr peptide 17 substrate at 0.1 uM by Z-Lyte assay relative to control
# Serine/threonine-protein kinase Nek4 (Homo sapiens), sequence (P51957 whole entry, looked up): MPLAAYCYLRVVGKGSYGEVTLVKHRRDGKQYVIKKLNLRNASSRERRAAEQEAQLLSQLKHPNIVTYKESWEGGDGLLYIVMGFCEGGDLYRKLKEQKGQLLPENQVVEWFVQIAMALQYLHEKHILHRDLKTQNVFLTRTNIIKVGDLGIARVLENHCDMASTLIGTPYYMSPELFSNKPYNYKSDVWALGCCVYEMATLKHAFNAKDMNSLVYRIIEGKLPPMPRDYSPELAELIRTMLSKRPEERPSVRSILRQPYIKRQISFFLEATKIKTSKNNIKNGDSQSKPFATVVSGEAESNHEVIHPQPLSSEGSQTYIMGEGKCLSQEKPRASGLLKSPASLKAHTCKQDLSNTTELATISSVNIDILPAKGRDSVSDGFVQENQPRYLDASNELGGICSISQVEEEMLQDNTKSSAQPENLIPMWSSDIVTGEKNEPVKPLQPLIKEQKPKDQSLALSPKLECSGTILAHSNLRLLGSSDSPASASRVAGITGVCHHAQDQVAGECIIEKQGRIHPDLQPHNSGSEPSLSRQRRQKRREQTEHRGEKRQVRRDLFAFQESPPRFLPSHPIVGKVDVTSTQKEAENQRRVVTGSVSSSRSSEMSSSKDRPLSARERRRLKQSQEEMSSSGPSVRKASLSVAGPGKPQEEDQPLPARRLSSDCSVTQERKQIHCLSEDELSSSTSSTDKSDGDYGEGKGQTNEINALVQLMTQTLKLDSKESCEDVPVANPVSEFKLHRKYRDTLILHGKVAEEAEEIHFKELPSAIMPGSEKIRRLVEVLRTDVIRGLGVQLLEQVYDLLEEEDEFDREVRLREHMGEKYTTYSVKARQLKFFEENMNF
# How it was run: (§2)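 Single-point kinase selectivity screen at 0.1 μM compound across a panel of 52 kinases, recorded as percent inhibition for each kinase.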
# [7] = target: Glycogen synthase kinase-3 alpha (Homo sapiens) (UniProt P49840); assay: Inhibition of recombinant GSK3alpha (unknown origin) at 0.1 uM relative to control; how it was run: as §1
# Glycogen synthase kinase-3 alpha (Homo sapiens), sequence (P49840 2-483 limits assumed): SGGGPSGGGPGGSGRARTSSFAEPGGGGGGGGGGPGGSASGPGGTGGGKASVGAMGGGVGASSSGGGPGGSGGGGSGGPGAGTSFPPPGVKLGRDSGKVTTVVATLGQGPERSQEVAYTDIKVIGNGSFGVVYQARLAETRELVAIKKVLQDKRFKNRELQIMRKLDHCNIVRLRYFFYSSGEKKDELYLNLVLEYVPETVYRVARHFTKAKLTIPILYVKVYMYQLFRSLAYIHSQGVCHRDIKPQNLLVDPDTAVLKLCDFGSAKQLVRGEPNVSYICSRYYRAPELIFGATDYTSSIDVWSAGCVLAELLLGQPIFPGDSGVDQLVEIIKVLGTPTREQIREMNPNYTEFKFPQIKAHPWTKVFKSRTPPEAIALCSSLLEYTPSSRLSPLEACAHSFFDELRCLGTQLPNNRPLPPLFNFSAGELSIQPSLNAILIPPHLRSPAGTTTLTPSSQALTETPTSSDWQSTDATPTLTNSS
# [8] = Permeability from apical to basolateral side in MDCK cells; type: ADME, cell-based, Canis lupus familiaris; conditions: dog, read-out: permeability
# [9] = target: PAS domain-containing serine/threonine-protein kinase (Homo sapiens) (UniProt Q96RG2); assay: Inhibition of human recombinant GST-tagged PASK (879 to 1323 residues) expressed in baculovirus expression system at 0.1 uM relative to control; how it was run: as §2
# PAS domain-containing serine/threonine-protein kinase (Homo sapiens), sequence (Q96RG2 whole entry, the tested form may be a part): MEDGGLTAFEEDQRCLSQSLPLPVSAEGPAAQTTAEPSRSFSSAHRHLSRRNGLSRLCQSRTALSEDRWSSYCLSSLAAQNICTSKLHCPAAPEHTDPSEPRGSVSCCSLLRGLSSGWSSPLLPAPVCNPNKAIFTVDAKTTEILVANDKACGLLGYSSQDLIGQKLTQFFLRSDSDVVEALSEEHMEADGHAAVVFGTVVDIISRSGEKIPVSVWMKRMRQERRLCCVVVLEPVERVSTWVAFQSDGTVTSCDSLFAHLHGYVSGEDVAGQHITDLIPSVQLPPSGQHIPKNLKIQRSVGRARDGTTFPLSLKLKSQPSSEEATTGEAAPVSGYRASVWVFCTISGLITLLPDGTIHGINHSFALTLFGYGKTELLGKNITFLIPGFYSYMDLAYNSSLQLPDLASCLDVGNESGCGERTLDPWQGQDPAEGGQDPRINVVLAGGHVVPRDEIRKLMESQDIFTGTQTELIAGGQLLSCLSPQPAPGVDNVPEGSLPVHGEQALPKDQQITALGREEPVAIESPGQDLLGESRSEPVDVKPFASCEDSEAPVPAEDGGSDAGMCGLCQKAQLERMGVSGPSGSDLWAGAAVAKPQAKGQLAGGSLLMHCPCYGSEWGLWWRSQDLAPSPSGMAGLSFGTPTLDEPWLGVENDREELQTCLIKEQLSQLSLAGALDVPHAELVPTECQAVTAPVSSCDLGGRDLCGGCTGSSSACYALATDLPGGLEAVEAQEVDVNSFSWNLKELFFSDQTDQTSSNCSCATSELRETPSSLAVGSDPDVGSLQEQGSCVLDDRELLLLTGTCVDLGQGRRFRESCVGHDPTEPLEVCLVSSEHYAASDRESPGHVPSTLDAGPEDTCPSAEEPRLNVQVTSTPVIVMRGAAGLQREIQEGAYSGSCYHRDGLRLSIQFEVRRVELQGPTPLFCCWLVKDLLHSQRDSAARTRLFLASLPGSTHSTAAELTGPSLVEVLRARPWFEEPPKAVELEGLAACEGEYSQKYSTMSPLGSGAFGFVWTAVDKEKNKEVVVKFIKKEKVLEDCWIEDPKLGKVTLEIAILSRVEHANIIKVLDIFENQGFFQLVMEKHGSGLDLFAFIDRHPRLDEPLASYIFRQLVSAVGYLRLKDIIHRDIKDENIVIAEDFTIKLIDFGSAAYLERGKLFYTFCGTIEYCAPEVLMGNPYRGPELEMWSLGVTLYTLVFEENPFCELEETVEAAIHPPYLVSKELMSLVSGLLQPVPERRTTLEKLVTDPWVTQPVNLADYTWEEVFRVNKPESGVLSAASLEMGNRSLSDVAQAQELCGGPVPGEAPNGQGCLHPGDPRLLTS
# [10] = target: CDK9/cyclin T1 (Homo sapiens) (UniProt O60563+P50750); assay: Inhibition of full length human recombinant His-tagged CDK9/Cyclin T expressed in baculovirus expression system using Cdk7/9tide as substrate at 0.1 uM by adapta assay relative to control; how it was run: as §2
# [11] = Antiproliferative activity against human HCT116 cells after 72 hrs by Celltiter-Glo reagent based assay in presence of 10% fetal bovine serum; type: functional, cell-based; conditions: HCT-116, 72 h
# CDK9/cyclin T1 = CDK9/cyclin T1 (Homo sapiens, UniProt P50750); assay: Inhibition of full length human recombinant His-tagged CDK9/Cyclin T expressed in baculovirus expression system using Cdk7/9tide as substrate by adapta assay
# CDK9/cyclin T1, sequence (O60563 whole entry): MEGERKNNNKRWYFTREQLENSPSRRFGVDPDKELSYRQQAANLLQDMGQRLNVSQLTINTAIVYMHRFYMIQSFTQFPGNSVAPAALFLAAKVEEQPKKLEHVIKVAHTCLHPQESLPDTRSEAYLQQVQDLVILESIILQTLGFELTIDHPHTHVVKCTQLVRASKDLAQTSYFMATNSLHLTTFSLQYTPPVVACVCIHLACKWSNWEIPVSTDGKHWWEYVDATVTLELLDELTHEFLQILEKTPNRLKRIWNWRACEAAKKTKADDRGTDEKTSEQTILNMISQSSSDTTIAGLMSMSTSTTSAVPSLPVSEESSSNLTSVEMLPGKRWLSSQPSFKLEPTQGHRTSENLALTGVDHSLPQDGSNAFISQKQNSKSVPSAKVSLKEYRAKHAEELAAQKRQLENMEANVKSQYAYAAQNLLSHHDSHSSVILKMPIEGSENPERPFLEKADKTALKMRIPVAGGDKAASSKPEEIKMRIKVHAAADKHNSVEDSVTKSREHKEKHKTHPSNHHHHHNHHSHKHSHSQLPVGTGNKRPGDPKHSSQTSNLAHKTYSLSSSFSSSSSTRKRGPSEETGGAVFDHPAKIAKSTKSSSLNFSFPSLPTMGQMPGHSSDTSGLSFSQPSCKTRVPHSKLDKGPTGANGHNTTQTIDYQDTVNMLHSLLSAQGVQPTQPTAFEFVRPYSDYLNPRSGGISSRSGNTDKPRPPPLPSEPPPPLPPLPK
# CDK9/cyclin T1, sequence (P50750 whole entry): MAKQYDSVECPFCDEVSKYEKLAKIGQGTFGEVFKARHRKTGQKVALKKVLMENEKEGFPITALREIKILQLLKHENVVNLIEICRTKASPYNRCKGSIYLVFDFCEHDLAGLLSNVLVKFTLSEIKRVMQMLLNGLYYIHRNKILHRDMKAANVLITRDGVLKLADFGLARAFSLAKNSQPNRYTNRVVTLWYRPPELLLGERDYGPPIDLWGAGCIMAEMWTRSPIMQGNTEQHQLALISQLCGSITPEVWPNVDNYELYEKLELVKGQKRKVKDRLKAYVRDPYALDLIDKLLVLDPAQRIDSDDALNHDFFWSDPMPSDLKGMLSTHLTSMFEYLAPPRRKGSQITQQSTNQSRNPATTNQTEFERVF
# [12] = Ratio of EC50 for antiproliferative activity against human HCT116 cells after 72 hrs by Celltiter-Glo reagent based assay to IC50 for inhibition of full length human recombinant His-tagged CDK8/Cyclin C expressed in baculovirus expression system by fluorescence polarization assay; design: species or system HCT-116
# [13] = Antiproliferative activity against human HCT116 cells after 72 hrs by Celltiter-Glo reagent based assay in presence of 0.625% fetal bovine serum; type: functional, cell-based; conditions: HCT-116, 72 h
# HCT-116 [14] = assay: Antiproliferative activity against CDK8/CDK19 double knockout human HCT116 cells after 72 hrs by Celltiter-Glo reagent based assay; type: functional, cell-based
# How it was run: (§3)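 HCT-116 CDK8 knockout and CDK8/CDK19 double knockout clones, derived from wild-type HCT-116, were incubated alongside the parent line with varying concentrations of compound. Cell viability was read at 72 h to give growth-inhibition curves.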
# HCT-116 [15] = assay: Antiproliferative activity against CDK8 knockout human HCT116 cells after 72 hrs by Celltiter-Glo reagent based assay; type: functional, cell-based; how it was run: as §3
Compound,IC50 (CDK8/Cyclin C) [nM],fraction unbound [1],fraction unbound [2],fraction unbound [3],"solubility kinetic at 24 h, 200 µM [4] [µM]",Papp A→B [8] [×10⁻⁶ cm/s],other results
CC(=O)c1cc2c(Oc3ccc(Cl)cc3)cncc2s1,32,0.003,0.002,0.003,,,
CCNC(=O)c1cc2c(Oc3ccc(Cl)cc3)cncc2s1,16,,,,,,
CC(=O)Nc1ccc(Oc2cncc3sc(-c4nnn[nH]4)cc23)cc1,2,,,,,0.8,
O=C(O)c1cc2c(Oc3ccc(Cl)cc3)cncc2s1,2.8,0.003,0.003,0.002,,,EC50 [11]: > 10000 nM; EC50 [13]: > 10000 nM
N#Cc1ccc(Oc2cncc3sc(C(N)=O)cc23)cc1,5.1,0.109,0.127,0.153,8,,
NC(=O)c1cc2c(Oc3ccc(Cl)cc3)cncc2s1,6.2,,,,6.3,,IC50 (CDK9/cyclin T1): 2200 nM
NC(=O)c1ccc(Oc2cncc3sc(-c4nnn[nH]4)cc23)cc1,4.4,,,,,0.7,
COc1ccc(Oc2cncc3sc(C(N)=O)cc23)cc1,25,0.098,0.06,0.064,10,,
CNC(=O)c1cc2c(Oc3ccc(I)cc3)cncc2s1,5.3,0.002,0.001,0.002,,,
FC(F)(F)Oc1ccc(Oc2cncc3sc(-c4nnn[nH]4)cc23)cc1,1.1,,,,,24,EC50 [11]: > 10000 nM; EC50 [13]: > 10000 nM
NC(=O)c1cc2c(Oc3ccc(OC(F)(F)F)cc3)cncc2s1,12,0.028,0.032,0.021,< 1,,EC50 [11]: > 10000 nM; EC50 [13]: > 10000 nM
CCC(=O)c1cc2c(Oc3ccc(Cl)cc3)cncc2s1,29,< 0.001,< 0.001,< 0.001,,,
Cc1ncc(Oc2ccc(Cl)cc2)c2cc(C(N)=O)sc12,8,0.012,0.008,0.007,10,,EC50 [11]: > 10000 nM; Ratio [12]: 1000; EC50 [13]: 8700 nM
CN1CC[C@H](c2c(O)cc(O)c3c(=O)cc(-c4ccccc4Cl)oc23)[C@H](O)C1 [ALVOCIDIB],,,,,,,EC50 [11]: 34 nM
Fc1ccc(Oc2cncc3sc(-c4nnn[nH]4)cc23)cc1,5.5,,,,,9.1,
Clc1ccc(Oc2cncc3sc(-c4nnn[nH]4)cc23)cc1,1.1,,,,,11,EC50 [11]: > 10000 nM; EC50 [13]: > 10000 nM
CNC(=O)c1cc2c(Oc3ccc(Cl)cc3)cncc2s1,8.2,0.023,0.01,0.015,,,
N#Cc1ccc(Oc2cncc3sc(-c4nnn[nH]4)cc23)cc1,1,,,,,2.5,EC50 [11]: > 10000 nM; EC50 [13]: > 10000 nM
c1ccc(Oc2cncc3sc(-c4nn[nH]n4)cc23)cc1,8.3,,,,,4.1,

# The next lines start with results.
IC50 (CDK8/Cyclin C) [nM],fraction unbound [1],fraction unbound [2],fraction unbound [3],"solubility kinetic at 24 h, 200 µM [4] [µM]",Papp A→B [8] [×10⁻⁶ cm/s],Compound,other results
29,0.204,0.152,0.09,18,,CC(=O)Nc1ccc(Oc2cncc3sc(C(N)=O)cc23)cc1,
0.7,,,,,24,Ic1ccc(Oc2cncc3sc(-c4nn[nH]n4)cc23)cc1,inhibition [5]: > 80%; inhibition [6]: > 30%; inhibition [7]: > 80%; inhibition [9]: > 50%; inhibition [10]: > 30%
6,0.039,0.041,0.028,< 1,,Cc1ccc(Oc2cncc3sc(C(N)=O)cc23)cc1,
75,,,,,,CN(C)C(=O)c1cc2c(Oc3ccc(Cl)cc3)cncc2s1,
3,,,,,1.9,NC(=O)c1ccc(-c2ccc(Oc3cncc4sc(-c5nn[nH]n5)cc34)cc2)cc1,inhibition [5]: > 80%; inhibition [6]: > 80%; inhibition [7]: > 80%; inhibition [9]: > 80%; inhibition [10]: > 50%
1.5,0.041,0.023,0.0187,5.5,,NC(=O)c1cc2c(Oc3ccc(Cl)cc3)cnc(N)c2s1,EC50 [11]: 6700 nM; IC50 (CDK9/cyclin T1): 1100 nM; Ratio [12]: 1000; EC50 [13]: 5400 nM; Activity (HCT-116 [14]): Active; Activity (HCT-116 [15]): Active
59,,,,,,O=C(c1cc2c(Oc3ccc(Cl)cc3)cncc2s1)C1CC1,
21,0.217,0.232,0.227,7,,NC(=O)c1ccc(Oc2cncc3sc(C(N)=O)cc23)cc1,
24,0.009,0.007,0.008,,,O=C(NC1CC1)c1cc2c(Oc3ccc(Cl)cc3)cncc2s1,
11,,,,< 1,,NC(=O)c1cc2c(Oc3ccc(Cl)cc3)cnc(Cl)c2s1,
1.6,,,,,12,Cc1ccc(Oc2cncc3sc(-c4nn[nH]n4)cc23)cc1,EC50 [11]: > 10000 nM; EC50 [13]: > 10000 nM
100,,,,,,CC(C)NC(=O)c1cc2c(Oc3ccc(Cl)cc3)cncc2s1,
16,,,,< 1,,NC(=O)c1cc2c(Oc3ccc(Cl)cc3)cnc(F)c2s1,
62,,,,,,COC(=O)c1cc2c(Oc3ccc(Cl)cc3)cncc2s1,
